Measurements published in ChEMBL document CHEMBL1122773 (1984).
Values after ≈ are worked out from the molar mass of the structure shown.

Key:
Format in all cases: functional
Mus musculus [1] = experiment: In vivo antibacterial activity against Pasteurella multocida (UC no 264) infected mice after sc administration
Procedure, shortened: (§1)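 Fresh drug solutions were given subcutaneously (0.2 mL) or by oral intubation (0.5 mL), per line. Dosing was immediately after infection, then daily for 4 consecutive days, with 3 further days of observation. CD50 was calculated by Spearman-Karber.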

Mus musculus [2] = experiment: In vivo antibacterial activity against Proteus vulgaris (UC no 347) infected mice after sc administration; procedure, shortened: as §1
Mus musculus [3] = experiment: In vivo antibacterial activity against Streptococcus pyogenes(UC 152) infected mice after sc administration; procedure, shortened: as §1
Mus musculus [4] = experiment: (§2) In vivo antibacterial activity against Proteus vulgaris(UC 347) infected mice after oral administration; procedure, shortened: as §1
Mus musculus [5] = experiment: In vivo antibacterial activity against Streptococcus pneumoniae III(UC 3213) infected mice after oral administration; procedure, shortened: as §1
Mus musculus [6] = experiment: (§3) In vivo antibacterial activity against Klebsiella pneumoniae(UC 58) infected mice after oral administration; procedure, shortened: as §1
Mus musculus [7] = experiment: In vivo antibacterial activity against Streptococcus pneumoniae I (UC 41) infected mice after sc administration; procedure, shortened: as §1
Bacteroides fragilis = experiment: In vitro antibacterial activity against the anaerobic Bacteroides fragilis (Strain UC no.6864)
Procedure, shortened: (§4)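 Agar dilution with serial twofold drug dilutions in Schaedler broth mixed into molten Wilkens-Chalgren agar. Strains grown 48 h on Schaedler agar, suspended to 0.5 McFarland, and 0.001 mL spotted by replicator. All steps done anaerobically. Incubation 48 h at 37 °C. MIC is the least drug inhibiting growth; a faint film or fewer than three colonies scored negative.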

Clostridioides difficile [8] = experiment: In vitro antibacterial activity against the anaerobic Clostridium difficile (Strain UC no.6834); procedure, shortened: as §4
Clostridioides difficile [9] = experiment: In vitro antibacterial activity against the anaerobic Clostridium difficile (Strain UC no.6857); procedure, shortened: as §4
Clostridioides difficile [10] = experiment: In vitro antibacterial activity against the anaerobic Clostridium difficile (Strain UC no.6861); procedure, shortened: as §4
Eggerthella lenta = experiment: In vitro antibacterial activity against the anaerobic Eubacterium lentum(Strain UC no.6522); procedure, shortened: as §4
Eubacterium limosum = experiment: In vitro antibacterial activity against the anaerobic Eubacterium limosum(Strain UC no.6515); procedure, shortened: as §4
Pasteurella multocida = experiment: In vivo antibacterial activity against Pasteurella multocida(UC no 264) infected mice after sc administration; procedure, shortened: as §1
Plasmodium berghei = experiment: In vivo activity against Plasmodium berghei in mice (Mus musculus) on oral administration
Proteus vulgaris [11] = experiment: as §2; procedure, shortened: as §1
Proteus vulgaris [12] = experiment: In vivo antibacterial activity against Proteus vulgaris(UC no 347) infected mice after sc administration; procedure, shortened: as §1
[13] = system: Peptoniphilus asaccharolyticus; experiment: In vitro antibacterial activity against the anaerobic Peptococcus asaccharolyticus (Strain UC no.6214); procedure, shortened: as §4
Staphylococcus aureus = experiment: In vivo antibacterial activity against Staphylococcus aureus(UC 76) infected mice after oral administration (value in parenthesis is 95% confidence interval); procedure, shortened: as §1
Enterococcus faecalis = experiment: In vitro antibacterial activity against the aerobic […] (Strain UC no.694)
Procedure, shortened: (§5)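 Broth microdilution in brain/heart infusion broth with twofold drug dilutions. Inoculum was a standardized suspension giving 10⁵ viable cells/mL final. Plates were incubated 20 h at 37 °C. MIC (mcg/mL) = lowest concentration with no visible growth.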

[14] = system: Staphylococcus epidermidis; experiment: In vitro antibacterial activity against the aerobic Staphylococcus epidermidis (Strain UC no.719); procedure, shortened: as §5
Streptococcus pneumoniae = experiment: In vivo antibacterial activity against Streptococcus pneumoniae III (UC no 3213) infected mice after sc administration (value in parenthesis is 95% confidence interval); procedure, shortened: as §1
Klebsiella pneumoniae = experiment: as §3; procedure, shortened: as §1

CCC[C@@H]1C[C@@H](C(=O)N[C@@H]([C@H]2O[C@H](SC)[C@H](O)[C@@H](O)[C@H]2O)[C@H](C)Cl)N(C)C1 [CLINDAMYCIN] was tested, and the CD50 (Mus musculus [1]) was >160 mg/kg, the CD50 (Mus musculus [2]) was >160 mg/kg and the CD50 (Mus musculus [3]) was 2.3 mg/kg. For the same molecule, the CD50 (Mus musculus [4]) was >400 mg/kg, the CD50 (Mus musculus [5]) was 37.9 mg/kg and the CD50 (Mus musculus [6]) was >400 mg/kg. The CD50 (Mus musculus [7]) was 40 mg/kg.

CC[C@@H]1CCN[C@H](C(=O)N[C@@H]([C@H]2O[C@H](SC)[C@H](O)[C@@H](O)[C@H]2O)[C@H](C)Cl)C1 [PIRLIMYCIN] was tested, and the MIC (Bacteroides fragilis) was 2 µg/mL (≈ 4.87 µM), the MIC (Clostridioides difficile [8]) was 3.9 µg/mL (≈ 9.49 µM) and the MIC (Clostridioides difficile [9]) was 125 µg/mL (≈ 304 µM). For the same molecule, the MIC (Clostridioides difficile [10]) was 2 µg/mL (≈ 4.87 µM), the MIC (Eggerthella lenta) was 1 µg/mL (≈ 2.43 µM) and the MIC (Eubacterium limosum) was 2 µg/mL (≈ 4.87 µM). For the same molecule, the CD50 (Pasteurella multocida) was >160 mg/kg, the CD50 (Plasmodium berghei) was >50 mg/kg and the CD50 (Proteus vulgaris [11]) was >400 mg/kg. The CD50 (Proteus vulgaris [12]) was >160 mg/kg, the MIC [13] was 0.25 µg/mL (≈ 0.608 µM) and the CD50 (Staphylococcus aureus) was 2.9 mg/kg. The MIC (Enterococcus faecalis) was 6.25 µg/mL (≈ 15.2 µM), the MIC [14] was 0.2 µg/mL (≈ 0.487 µM) and the CD50 (Streptococcus pneumoniae) was 2.7 mg/kg. The CD50 (Klebsiella pneumoniae) was >400 mg/kg.
